The results in this text go back to ChEMBL document CHEMBL1157262, “A pyrimidine-beta-carboline and other alkaloids from Annona foetida with antileishmanial activity” (J Nat Prod, 2006).

The structures appear in SMILES notation. Some results are limits rather than exact numbers.

For the first assay, the system named is Leishmania braziliensis. The assay can be described thus: Antileishmanial activity against Leishmania braziliensis MHOM/BR/95/IOCL-2033 promastigotes after 24 hrs. The format is functional, organism-based. In a few lines:
(§1)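 Promastigotes grown in Schneider's Drosophila medium with 20% (v/v) heat-inactivated FCS, harvested late-log; log-phase cells at 4.0 × 10⁶ cells/mL in 96-well trays, 26 °C, 95% air/5% CO₂. Compounds in DMSO, 160–0.16 μg/mL, triplicate per concentration. Viability counted by Neubauer chamber after 24 h; IC50 = concentration inhibiting growth 50%. Pentamidine positive control.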
The compound `COc1c(OC)c2c3c(nccc3c1OC)C(=O)c1ccccc1-2` [HOMOMOSCHATOLINE] showed an IC50 of 321 µM.

`Nc1nccc(-c2nccc3c2[nH]c2ccccc23)n1` [ANNOMONTINE] displayed a concentration for half-maximal inhibition (IC50) of 34.8 µM. This IC50 lies about 9.2-fold lower than the previous one.

As to `N=C(N)c1ccc(OCCCCCOc2ccc(C(=N)N)cc2)cc1` [PENTAMIDINE], the half-maximal inhibitory concentration (IC50) was found to be 2.9 µM.

In the case of `O=C1c2ccccc2-c2c3c(cc4ccnc1c24)OCO3` [LIRIODENINE], the IC50 is 58.5 µM.

For the compound `Nc1nccc(-c2nccc3c4ccccc4n(O)c23)n1`, the IC50 was 253 µM.

Another assay deals with Leishmania guyanensis. The experiment in a line: Antileishmanial activity against Leishmania guyanensis MHOM/BR/95/IOCL-2092 promastigotes after 24 hrs. It counts as functional, organism-based. The method, boiled down: as §1
The compound `COc1c(OC)c2c3c(nccc3c1OC)C(=O)c1ccccc1-2` [HOMOMOSCHATOLINE] registered a concentration for half-maximal inhibition (IC50) of 104 µM.

Compound `Nc1nccc(-c2nccc3c2[nH]c2ccccc23)n1` [ANNOMONTINE] had an IC50 of over 613 µM.

Turning to `N=C(N)c1ccc(OCCCCCOc2ccc(C(=N)N)cc2)cc1` [PENTAMIDINE], half-maximal inhibition (IC50) required 0.9 µM.

In turn, `O=C1c2ccccc2-c2c3c(cc4ccnc1c24)OCO3` [LIRIODENINE] gave an IC50 of 21.5 µM.

For the compound `Nc1nccc(-c2nccc3c4ccccc4n(O)c23)n1`, the IC50 came to 438 µM.

The term IC50 denotes the concentration at which inhibition is half-maximal.
